In ChEMBL document CHEMBL1139853, “Anxiolytic effects of erythrinian alkaloids from Erythrina mulungu” (2007) one finds Activity data, which are given here for four compounds.

Calls of active or inactive are those of the source. The calls are words filed in the database; no cut-off is given here.

In assay [1] the test system is Mus musculus. Kind of assay: Antianxiolytic activity in Swiss mouse assessed as impairment of inhibitory avoidance task by elevated T-maze test at 10 mg/kg, po. In kind it is functional, organism-based. Also noted: dose 10 mg/kg. In short, it runs like this:
(§1)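 Naive male Swiss mice (25-35 g) received alkaloid suspended in saline (NaCl 0.9%) orally (3-10 mg/kg range) 30 min before testing, with saline vehicle controls. Inhibitory avoidance latency to leave the enclosed arm was measured in an elevated T-maze (38.5 cm high; three 30 cm × 5 cm arms). Analysis was one-way ANOVA followed by Duncan's test.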

The subject of assay [2] is Mus musculus. Kind of assay: Antianxiolytic activity in Swiss mouse assessed as reduction of latency to leave the enclosed arm by elevated T maze test at 2 mg/kg, ip. Also on record: dose 2 mg/kg. In kind it is functional, organism-based. Put shortly: (§2)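 Male Swiss mice (25-35 g, naive), group-housed on a 12 h light cycle. Diazepam was suspended in saline + 2% Tween 80 and given ip 30 min before the session. Elevated T-maze raised 38.5 cm above the floor, with three 30 cm × 5 cm arms; arm-exit latencies were recorded. Analysis was one-way ANOVA with Duncan's post hoc test.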

In assay [3] the test system is Mus musculus. Kind of assay: Antianxiolytic activity in Swiss mouse assessed as impairment of inhibitory avoidance task by elevated T-maze test at 3 mg/kg, po. In kind it is functional, organism-based. Also noted: dose 3 mg/kg. In short, it runs like this:
as §1

Assay [4] has as its system Mus musculus. Kind of assay: Antianxiolytic activity in Swiss mouse assessed as reduction of latency to leave the enclosed arm by elevated T maze test at 10 mg/kg, po. In kind it is functional, organism-based. Also noted: dose 10 mg/kg. In short, it runs like this:
(§3)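 Male Swiss mice, 25-35 g, experimentally naive, group-housed 10 per cage on a 12 h light cycle at 23 ± 1 °C/55 ± 5% humidity. Test agent suspended in saline (NaCl 0.9%) and given orally (3-10 mg/kg) 30 min before the session; vehicle saline po; diazepam reference 2 mg/kg ip in saline + 2% Tween 80. Elevated T-maze 38.5 cm above the floor, three 30 cm × 5 cm arms. One-way ANOVA followed by Duncan's test.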

Assay [5] deals with Mus musculus. Kind of assay: Antianxiolytic activity in Swiss mouse assessed as effect on latency to leave the open arm by elevated T maze test at 2 mg/kg, ip. Also on record: dose 2 mg/kg. In kind it is functional, organism-based. In short, it runs like this: as §2
The subject of assay [6] is Mus musculus. Kind of assay: Locomotor activity in Swiss mouse measured as number of crossings in the arena test at 10 mg/kg, po. In kind it is functional. Put shortly:
(§4)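 Male Swiss mice (25-35 g, naive) given the test agent orally at 3-10 mg/kg as a saline suspension, 30 min before testing. Saline po served as vehicle; diazepam 2 mg/kg ip (saline + 2% Tween 80) was the reference. Arena locomotor test scoring crossings and rearings; mean ± SEM reported.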

Assay [7] concerns Mus musculus. Kind of assay: Locomotor activity in Swiss mouse measured as number of crossings in the arena test at 3 mg/kg, po. In kind it is functional. In short, it runs like this:
as §4

The test system of assay [8] is Mus musculus. Kind of assay: Locomotor activity in Swiss mouse measured as number of rearings in the arena test at 3 mg/kg, po. In kind it is functional. In short, it runs like this: as §4
In assay [9] the test system is Mus musculus. Kind of assay: Locomotor activity in Swiss mouse measured as number of rearings in the arena test at 10 mg/kg, po. In kind it is functional. In short, it runs like this:
as §4

For assay [10], the system named is Mus musculus. Kind of assay: Antianxiolytic activity in Swiss mouse assessed as reduction of latency to leave the enclosed arm by elevated T maze test at 3 mg/kg, po. Also noted: dose 3 mg/kg. In kind it is functional, organism-based. In short, it runs like this: as §3
The subject of assay [11] is Mus musculus. Kind of assay: Antianxiolytic activity in Swiss mouse assessed as effect on latency to leave the open arm by elevated T maze test at 10 mg/kg. Also on record: dose 10 mg/kg. In kind it is functional, organism-based. Put shortly: as §3

In the case of `CN1C(=O)CN=C(c2ccccc2)c2cc(Cl)ccc21`, the outcome in the assay on Mus musculus [1], in the assay with Mus musculus [2], in the assay with Mus musculus [3] and in the assay on Mus musculus [4] was Active. The result in the assay on Mus musculus [5] was inactive.
For the compound `COc1cc2c(cc1OC)[C@]13C[C@@H](OC)C=CC1=CCN3C[C@H]2O`, the result in the assay on Mus musculus [1] and with Mus musculus [3] was Active. In addition, the Activity in the assay on Mus musculus [6] is reported as 159; in the assay with Mus musculus [7], 135.3; with Mus musculus [8] it was 29.6; in the assay on Mus musculus [9], 29.63.
With `COc1cc2c(cc1OC)[C@]13C[C@@H](O)C=CC1=CCN3CC2`, the Activity was determined as 157.93 in the assay with Mus musculus [6], 157.33 in the assay on Mus musculus [7], 37.07 in the assay with Mus musculus [8] and 31.71 in the assay with Mus musculus [9]. In addition, the outcome in the assay with Mus musculus [4] and in the assay on Mus musculus [10] was Active.
Turning to `COc1cc2c(cc1OC)[C@]13C[C@@H](O)C=CC1=CCN3C[C@H]2O`, in the assay on Mus musculus [11], the result was inactive. Moreover, the Activity in the assay on Mus musculus [6] was 126.56; with Mus musculus [7], 158.5; in the assay with Mus musculus [8], 27.7; with Mus musculus [9] it was 22.44. For the same compound, the outcome in the assay on Mus musculus [4] was Active.
